Screens: PubChem BioAssay, several laboratories
Most compounds without a hit are left out; they make up all but 1.4% or so of the library.
NR2E3 ag-1: human photoreceptor-specific nuclear receptor agonism; Q9Y5X4; CHO-S Gal4-NCOR/VP16-NR2E3 two-hybrid, luciferase; inhibition of corepressor binding, % at 3.98 µM; 360,000 compounds, 0.35% hits; AID 602229;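 active = inhibition above the mean of all tested compounds plus 3 SD, cut at about 70% in these data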;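 note: higher means lower luciferase signal from less NR2E3 corepressor binding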
Target sequence (Q9Y5X4 whole entry, looked up, the tested form may be a part): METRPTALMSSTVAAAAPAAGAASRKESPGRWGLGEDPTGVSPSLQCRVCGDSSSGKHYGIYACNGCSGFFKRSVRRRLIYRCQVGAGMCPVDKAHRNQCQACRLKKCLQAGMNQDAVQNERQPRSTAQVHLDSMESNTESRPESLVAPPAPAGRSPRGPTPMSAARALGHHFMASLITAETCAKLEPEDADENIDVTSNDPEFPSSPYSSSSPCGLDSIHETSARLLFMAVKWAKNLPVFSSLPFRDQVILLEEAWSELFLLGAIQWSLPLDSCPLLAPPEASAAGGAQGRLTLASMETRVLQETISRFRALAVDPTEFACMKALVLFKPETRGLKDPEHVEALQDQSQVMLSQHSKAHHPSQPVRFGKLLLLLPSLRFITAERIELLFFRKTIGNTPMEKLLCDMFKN
NR2E3 ag-2: agonists of human nuclear receptor NR2E3 | 320,000 compounds, 0.12% hits | GST-NR2E3/biotin-RetCOR TR-FRET, 1536-well | inhibition of corepressor binding, % at 4.78 µM | AID 2300;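 active = percent inhibition above the cutoff of mean plus 3 SD of all tested compounds, set per screening campaign, cut at about 20% in these data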
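System: GST-tagged NR2E3 plus biotinylated RetCOR corepressor; Amount: 1.35 nM GST-tagged NR2E3 final; Dosing: single nominal compound dose of 4.8 µM; Schedule: 5 h incubation at 4 °C; Technique: TR-FRET with europium anti-GST and streptavidin-D2, 340 nm excitation; Controls: biotin wells as high control, 0.6% DMSO wells as low control.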
NR1D1 modulator: modulators of human Rev-erb alpha DNA binding. P20393. Rev-erbα–FITC-DNA binding, fluorescence polarization, 90 min. activity, % at 10 µM. 370,000 compounds, 0.79% hits;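 active = activity above about 14%, limit read from the data; passing the limit was not always enough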
PG9 binder: small molecules binding HIV-1 gp120 antibody PG9; inhibition, % at 6.7 µM; TR-FRET gp120-PG9 antibody binding; 360,000 compounds, 0.43% hits; in the data active = inhibition above about 8.5%
NR2E3 ag confirm: confirmation of human NR2E3 agonists | shares compounds with NR2E3 ag-1 | CHO-S mammalian two-hybrid NR2E3-NCOR, luciferase luminescence | inhibition, % at 3.98 µM | 2,300 compounds, 51% hits;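 active = average inhibition above a cutoff equal to the mean inhibition of all tested compounds plus one SD, cut at about 70% in these data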
GAL4-VP16 luc: reduces GAL4-VP16 reporter signal in NR2E3 counterscreen | 2,300 compounds, 29% hits | CHO-S GAL4-VP16 luciferase reporter, luminescence | inhibition, % at 3.98 µM | shares compounds with NR2E3 ag-1;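 active = mean inhibition above a cutoff equal to the average over all tested compounds plus one standard deviation, cut at about 70% in these data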;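 note: luciferase from a UAS reporter driven by GAL4-VP16 transactivation; higher means less reporter light so more repression of VP16 activity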
Numbers stand for hits; n = inactive; x = not tested or not shown.

SMILES	NR2E3 ag-1	NR2E3 ag-2	NR1D1 modulator	PG9 binder	NR2E3 ag confirm	GAL4-VP16 luc
CCC/C(=N\NC(=O)CNC(=O)c1ccc(Cl)cc1)c1ccccc1	n	n	n	n	x	x
O=c1[nH]c(SCc2ccc(Cl)cc2)nc2ccccc12	n	n	n	n	x	x
C[C@@H](C(=O)Nc1ccc2c(c1)OCCO2)n1c(=O)[nH]c2ccccc2c1=O	n	n	n	n	n	n
COc1cccc(NC(=O)CCc2nnc3ccc(N4CCN(c5cccc(OC)c5)CC4)nn23)c1	n	n	x	x	x	x
CC1CCCCN1C(=O)Cn1c(=O)n(-c2ccc(F)cc2)c(=O)c2sccc21 (centres undefined)	n	n	n	n	x	x
CCCn1c(C)cc(=O)c2cc(NC(=O)c3ccccn3)ccc21	n	n	n	n	x	x
CCOc1cc(CNc2ccc3c(c2)OCCO3)cc(Br)c1OCC	n	n	n	n	n	n
OC(Cc1ccnc2ccccc12)C(Cl)(Cl)Cl (centres undefined)	n	x	n	n	n	n
Cc1cccc(NS(=O)(=O)c2ccc(-c3cnc(C4CC4)o3)cc2)c1C	83	n	n	n	77	n
COc1ccc(/C=C2\SC(=N)N(c3nccs3)C2=O)cc1OC	74	n	n	n	n	n
CCCc1cc(=O)[nH]c(SCC(=O)N2CCc3ccccc32)n1	n	x	n	n	x	x
C[C@@H](O)CC#Cc1ccc2oc(=O)c(-n3cc(-c4ccsc4)nn3)cc2c1	n	n	n	n	x	x
COc1ccc(CC(=O)Nc2ccncc2Cl)cc1	92	n	n	n	87	71
CC(=O)c1cccc(NS(=O)(=O)c2ccc(-c3cnc(C4CC4)o3)cc2)c1	101	n	n	n	95	82
Cc1cc(NNC(=O)c2cccc(C(F)(F)F)c2)nc2c1c(C)nn2C	n	n	n	n	87	n
CCN(CC)S(=O)(=O)c1ccc(Cl)c(C(=O)Nc2ccc(Cl)cc2[N+](=O)[O-])c1	n	n	n	n	70	n
CCN(CC)c1ccc(C(=C2C=CC(=[N+](CC)CC)C=C2)c2ccccc2)cc1	101	x	n	n	99	98
COc1ccc(CCN(C)C(=O)c2cccc(S(=O)(=O)N3CCN(c4ccc(F)cc4)CC3)c2)cc1OC	n	x	n	n	n	n
Cc1cc(-n2c(C)cc(C(=O)COc3ccccc3[N+](=O)[O-])c2C)no1	n	n	x	n	x	x
Cc1cc(C)c(CN2CCN(C(=O)Cn3cnc4c(NCc5ccccc5)ncnc43)CC2)c(C)c1	83	x	n	n	88	n
CC1=C(CC(=O)c2ccccc2)C(=O)c2ccccc2C1=O	n	n	n	n	n	n
O=C(C1=C(c2ccccc2)C(=O)c2ccccc2C1=O)c1ccccc1	78	x	n	n	99	93
Cc1ccc(-n2c(C)cc(C(=O)COc3cccnc3[N+](=O)[O-])c2C)cc1	n	n	n	n	n	n
COc1ccc(N=C(NN)c2ccc3ccccc3n2)cc1	n	n	n	n	n	n
O=C(CNC(=O)c1ccccc1)NCC(O)c1ccc([N+](=O)[O-])cc1 (centres undefined)	n	n	n	n	x	x
SMILES	NR2E3 ag-1	NR2E3 ag-2	NR1D1 modulator	PG9 binder	NR2E3 ag confirm	GAL4-VP16 luc
CCN(c1ccccc1)S(=O)(=O)c1ccc(Cl)c(C(=O)Nc2ccncc2)c1	n	x	n	n	x	x
CCc1ccc(OCc2nnc(SCCN3CCOCC3)n2C)cc1	n	n	n	n	x	x
CCCCN(C(C)=O)c1ccc2c(c1)C1CC2CCN1C(=O)OCc1ccccc1 (centres undefined)	n	x	n	n	91	n
O=c1[nH]c(SCc2n[nH]c(=S)n2-c2ccccc2)nc2ccccc12	n	n	n	n	x	x
CN(CCOc1ccc(Cl)cc1)C(=O)c1cccc(S(=O)(=O)N2CCN(c3ccc(F)cc3)CC2)c1	96	x	x	x	94	82
CCn1c(SCc2nc3ccccc3c(=O)[nH]2)nc2ccccc2c1=O	n	n	n	n	x	x
CN(C)c1ccc(C=Cc2ccnc3ccccc23)cc1N	n	x	n	n	n	n
CCOc1ccc(C(=O)Nc2cnn(Cc3ccc(Cl)c(Cl)c3)c2)cc1	n	n	n	n	n	n
Cc1ccc(C)c(NS(=O)(=O)c2ccc(-c3cnc(C4CC4)o3)cc2)c1	80	n	n	n	n	n
CC(O)CC(=O)OC[C@]12CC[C@H]3[C@@](C)(CC[C@H]4C(C)(C)CCC[C@]34C)[C@@H]1CC(C1=CC(=O)OC1O)O2 (some centres undefined)	n	x	n	n	n	n
O=C(C1CC1)N1CCc2cc(S(=O)(=O)NCC3COc4ccccc4O3)ccc21 (centres undefined)	n	n	n	n	n	n
N=C1SC(c2ccccc2)C(=O)N1c1ncc(Cc2ccccc2)s1 (centres undefined)	71	n	n	n	n	n
O=C(NC(c1cccnc1)C(F)(F)F)c1cc(COc2ccc3c(c2)CCCC3)on1 (centres undefined)	96	n	n	n	97	79
Cc1cc(C(=O)COc2cccnc2[N+](=O)[O-])c(C)n1-c1ccccc1F	n	n	n	n	n	n
NS(=O)(=O)c1cccc(C(=O)NC2CCSc3ccccc32)c1 (centres undefined)	n	n	n	n	x	x
CCNc1nc2c(c(=O)n(C)c(=O)n2C)n1Cc1ccc(Cl)cc1	n	n	n	n	78	n
COc1cc(C2C(C(=O)c3cccs3)=C(O)C(=O)N2CCN2CCOCC2)cc(OC)c1OC (centres undefined)	n	n	n	n	x	x
CCOc1ccc(-n2c(Cc3cc(=O)[nH]c(=O)[nH]3)nnc2SCC(N)=O)cc1	n	n	n	n	x	x
Cc1ccc(NC(=O)CN(C)C(=O)c2cc3c(s2)CCCCC3)cc1	n	n	n	n	x	x
O=C(C1CCC1)N1CCc2cc(S(=O)(=O)NCC3COc4ccccc4O3)ccc21 (centres undefined)	n	n	n	n	n	n
CC1=C(C#N)C(c2ccoc2)C(C(=O)OCc2ccccc2)=C(N)S1 (centres undefined)	n	n	n	n	x	x
CC1(C)CC(=O)C2=C(C1)NC(SCC(N)=O)=C(C#N)C21CCCCC1	n	n	n	n	x	x
O=C(C1CC1)N1CCc2cc(S(=O)(=O)NCCC3=CCCCC3)ccc21	n	n	n	n	n	n
COc1cccc(CNC(=O)C2CCCN(c3nc4ccccc4o3)C2)c1 (centres undefined)	n	n	n	n	x	x
C[C@]12CCC[C@H](O1)[C@H]([C@@H](O)c1ccccc1)O2	n	n	x	x	x	x
SMILES	NR2E3 ag-1	NR2E3 ag-2	NR1D1 modulator	PG9 binder	NR2E3 ag confirm	GAL4-VP16 luc
CC(=O)N1CCN(S(=O)(=O)c2cccc(C(=O)OCc3ccc(F)cc3)c2)CC1	n	x	n	n	x	x
CCN(CC)c1ccc2cc(C(=O)Nc3ccccn3)c(=O)oc2c1	n	n	n	n	x	x
O=C(Cc1ccc(Cl)cc1Cl)Nc1ccncc1Cl	98	n	n	n	87	78
COc1cc(-c2ccc3c(=O)c4ccccc4n(C)c3c2)cc(OC)c1OC	n	n	n	n	x	x
COc1cccc2sc(N3CCN(C(=O)c4ccc([N+](=O)[O-])o4)CC3)nc12	n	n	x	x	n	n
Cc1ccc(OCC(=O)c2cc(C)n(C)c2C)c([N+](=O)[O-])n1	n	n	n	n	x	x
